Measured values from ChEMBL document CHEMBL3286121, “Synthesis of 5-methyl phenanthridium derivatives: a new class of human DOPA decarboxylase inhibitors” (Bioorg Med Chem Lett, 2014).

Biological target: T1, Aromatic-L-amino-acid decarboxylase (Homo sapiens, UniProt P20711)
T1 sequence (P20711 whole entry): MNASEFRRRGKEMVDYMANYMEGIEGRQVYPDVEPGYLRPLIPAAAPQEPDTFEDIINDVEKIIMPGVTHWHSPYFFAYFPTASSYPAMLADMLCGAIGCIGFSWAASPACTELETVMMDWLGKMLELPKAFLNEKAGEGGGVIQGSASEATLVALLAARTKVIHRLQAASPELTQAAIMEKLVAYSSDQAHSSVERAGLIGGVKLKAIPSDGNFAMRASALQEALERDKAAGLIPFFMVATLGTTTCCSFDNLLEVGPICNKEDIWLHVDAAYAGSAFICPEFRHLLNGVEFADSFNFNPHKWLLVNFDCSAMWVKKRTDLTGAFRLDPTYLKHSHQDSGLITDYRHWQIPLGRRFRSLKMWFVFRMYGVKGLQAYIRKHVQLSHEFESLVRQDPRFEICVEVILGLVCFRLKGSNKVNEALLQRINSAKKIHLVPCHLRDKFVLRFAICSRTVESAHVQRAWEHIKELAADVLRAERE
Assay: Inhibition of recombinant human DOPA decarboxylase assessed as inhibition of dopamine production after 30 mins by HPLC method
Conditions: not given; call rule not given here
Method in brief: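 Recombinant human enzyme reacted with L-DOPA (1 mM final) and PLP cofactor in pH 6.8 buffer, enzyme […] final, with or without compound, 37 °C for 30 min; stopped by heating at 100 °C for 2 min. Dopamine formed quantified by HPLC, 0.2% formic acid/methanol 9:1 eluent, UV 280 nm. IC50 from dose-response curves, 6 concentrations, each in duplicate.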

SMILES	IC50
CN1Cc2c(ccc3c2OCO3)-c2ccc3cc4c(cc3c21)OCO4 [DIHYDROSANGUINARINE]	Not Active
COc1ccc2cc3[n+](cc2c1OC)CCc1cc2c(cc1-3)OCO2 [BERBERINE]	Not Active

Same assay, conditions: read-out: IC50

IC50	SMILES
950 µM	COc1ccc2c(c1)c[n+](C)c1ccccc21
1170 µM	COc1ccc2c(c1)c1cc(OC)c(OC)cc1c[n+]2C
120 µM	COc1ccc2c(c1)c[n+](C)c1ccc(O)cc21
600 µM	COc1ccc2c(c1)c[n+](C)c1ccc(C)cc21
930 µM	COc1ccc2c(c1)c[n+](C)c1ccc(Cl)cc21
1390 µM	COc1cc2c[n+](C)c3ccc(Cl)cc3c2cc1OC
200 µM	C[n+]1cc2c3c(ccc2c2ccc4cc5c(cc4c21)OCO5)OCO3 [SANGUINARIUM CHLORIDE]
1490 µM	COc1cc2c[n+](C)c3ccc(C)cc3c2cc1OC
400 µM	C[n+]1cc2ccccc2c2ccccc21
2690 µM	COc1cc2c[n+](C)c3ccc(F)cc3c2cc1OC
190 µM	COc1ccc2c(c1)c[n+](C)c1ccc(OC)cc21
1340 µM	COc1cc2c[n+](C)c3c4cc5c(cc4ccc3c2cc1OC)OCO5 [NITIDINE]
3500 µM	COc1cc2c[n+](C)c3ccccc3c2cc1OC
570 µM	COc1ccc2c(c1)c[n+](C)c1ccc(F)cc21

SMILES	IC50
COc1ccc2c(c[n+](C)c3c4cc5c(cc4ccc23)OCO5)c1OC [CHELERYTHRINE]	1280 µM
